Holding throughout (type): biochemical
Experiment [1] addresses T1, wild-type bovine olfactory CNG channel (α3 subunit) (Bos taurus, UniProt Q03041).
T1 sequence (Q03041 1-663): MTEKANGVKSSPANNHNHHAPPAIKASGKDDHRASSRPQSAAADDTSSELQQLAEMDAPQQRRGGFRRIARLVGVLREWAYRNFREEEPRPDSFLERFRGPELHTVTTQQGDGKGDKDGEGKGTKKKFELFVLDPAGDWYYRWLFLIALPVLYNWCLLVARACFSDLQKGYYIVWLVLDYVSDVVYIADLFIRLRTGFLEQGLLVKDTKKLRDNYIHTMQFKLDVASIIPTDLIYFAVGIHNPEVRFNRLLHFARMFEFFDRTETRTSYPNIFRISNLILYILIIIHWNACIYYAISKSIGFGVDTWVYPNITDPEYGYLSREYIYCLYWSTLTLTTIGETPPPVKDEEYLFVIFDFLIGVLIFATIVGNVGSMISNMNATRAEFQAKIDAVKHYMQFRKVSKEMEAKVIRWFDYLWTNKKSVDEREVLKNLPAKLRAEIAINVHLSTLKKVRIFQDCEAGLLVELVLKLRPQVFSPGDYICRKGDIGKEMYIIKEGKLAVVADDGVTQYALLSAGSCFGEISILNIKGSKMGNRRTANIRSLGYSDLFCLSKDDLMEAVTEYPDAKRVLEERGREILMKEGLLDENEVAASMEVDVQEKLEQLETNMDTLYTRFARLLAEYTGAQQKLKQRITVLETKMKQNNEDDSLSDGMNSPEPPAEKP
Description: Divalent cation permeation, outside-out patches in bi-ionic conditions. As to conditions: for reversal potential, V rev: internal Na. Put shortly:
(§1)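 Outside-out oocyte patches; the pipette held 1 mM cGMP and 110 mM NaCl. External 110 mM NaCl was replaced by 73.3 mM CaCl2 or MgCl2. From a 0 mV holding potential, 150-ms steps were given from −80 to +80 mV in 20-mV increments. I_Ca/I_Na was taken at −80 mV, and reversal potential under bi-ionic conditions (internal Na+, external divalent); mean ± SD.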

Experiment [2] has as its target T2, E340G mutant bovine olfactory CNG channel (Bos taurus, UniProt Q03041, E340G).
T2 sequence (Q03041 1-663 E340G): T1 sequence (Q03041 1-663) with E340G
The description is as above. As to conditions: for reversal potential, V rev: internal Na. Put shortly:
as §1

The target in experiment [3] is T3, E340N mutant bovine olfactory CNG channel (Bos taurus, UniProt Q03041, E340N).
T3 sequence (Q03041 1-663 E340N): T1 sequence (Q03041 1-663) with E340N

Experiment [4] concerns the target T1, wild-type bovine olfactory CNG channel (α3 subunit). Description: Blockage of macroscopic current by external Ca2+ or Mg2+, outside-out patches. As to conditions: for Ki: mean ± SD. Put shortly:
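Xenopus oocytes injected with wild-type or mutant channel mRNA; outside-out patches with 100 μM cGMP in the pipette. Bath: 110 mM NaCl, 2 mM EDTA, 10 mM HEPES, pH 7.4, plus Ca2+ (NTA-buffered) or Mg2+ (EDTA-buffered); unbuffered above 0.1 mM. Five 1-s ramps (−80 to +80 mV) averaged, leak subtracted. Current normalised to divalent-free current at the same voltage, Hill-fitted per patch; Ki and n given as mean ± SD.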

Where [5] appears, read: −80 mV, external 73.3 mM CaCl2 vs 110 mM NaCl.

Changes are numbered by the printed parent chain. Like-named read-outs stand apart in the source and are kept apart here.

Experimental findings from PMC2233693 (The Journal of General Physiology, 2000) are described below.

For orientation: Ki means the equilibrium dissociation constant of an inhibitor or competing ligand from its target. Low values mean higher affinity, high ones lower affinity. For the molecule `[Ca+2]` [Ca^2+], the “reversal potential, V rev” value in experiment [1] (external Ca2+) is recorded as 25 ± 6 mV; in experiment [2] (external Ca2+), 24 ± 5 mV. The figures for the “I Ca/I Na” value in experiment [1] (setting [5]) and in experiment [2] (setting [5]) were 0.049 ± 0.004 and 0.16 ± 0.03, respectively. For the same molecule, the “effect of external Ca2+ on K 1/2 for cAMP or cGMP” value in experiment [3] (1 mM Ca2+ in the patch pipette) was “did not significantly affect K 1/2”. In addition, the “n, Hill coefficient of blockage” value amounted to 0.9 ± 0.1 in experiment [4] (external Ca2+, +80 mV) and 1.3 ± 0.4 in experiment [4] (external Ca2+, −80 mV). Moreover, the Ki was 383 ± 145 µM in experiment [4] (external Ca2+, +80 mV) and 47 ± 21 µM in experiment [4] (external Ca2+, −80 mV).

With `[Mg+2]` [Mg^2+], the “reversal potential, V rev” value in experiment [1] (external Mg2+) was found to be 45 ± 7 mV; in experiment [2] (external Mg2+), 45 ± 15 mV. The “n, Hill coefficient of blockage” value was 1.0 ± 0.1 in experiment [4] (external Mg2+, +80 mV) and 1.2 ± 0.2 in experiment [4] (external Mg2+, −80 mV). For the same molecule, the Ki was 920 ± 640 µM in experiment [4] (external Mg2+, +80 mV) and 70 ± 34 µM in experiment [4] (external Mg2+, −80 mV).

On to `Nc1nc2c(ncn2[C@@H]2O[C@@H]3COP(=O)(O)O[C@H]3[C@H]2O)c(=O)[nH]1` [cGMP], for which the “n(−80 mV), Hill coefficient” value in experiment [3] (cGMP) came to 2.1 ± 0.3. Also, the “I(−80 mV)/I(+80 mV)” value in experiment [3] (cGMP-gated current) was 0.55 ± 0.10. Moreover, the EC50 was 5.6 ± 1.8 µM in experiment [3] (read-out: K 1/2, cGMP, +80 mV); 7.6 ± 4 µM in experiment [3] (read-out: K 1/2, cGMP, −80 mV); 6.6 µM in experiment [3] (read-out: K 1/2,cG, −80 mV, single patch, Fig. 1 fit). Besides, the “n cG” value in experiment [3] (−80 mV, single patch, Fig. 1 fit) was determined as 2.3.
